{
  "source": "ChEMBL document CHEMBL4689842",
  "about": "“EUbOPEN Chemogenomics Library wave 1” (2021)",
  "type_in_all_cases": "toxicity, cell-based",
  "key": {"[1]": {"test_system": "HEK-293T", "assay": "Multiplex assay against HEK293T;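 as to Population Tubulin-Different-Phenotype (%): share of the cells with healthy nuclei that show this phenotype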", "conditions": "human, 24 h, 10 µM, compound concentration 10 uM", "in_short": "(§1)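 Tubulin, mitochondrial-mass and membrane-permeability phenotypes are per cents of healthy-nucleus cells. Cells were gated by CellPathfinder machine learning into Hoechst high-intensity objects or normal cells, normal cells into healthy, pyknosed or fragmented nuclei, and pyknosed cells into mitotic or apoptotic. Before that, live cells stained at seeding with Hoechst33342, BioTracker Green Microtubule Cytoskeleton Dye, MitoTracker Red and Annexin V Alexa Fluor 680 were imaged on a CQ1 microscope at 37°C and 5% CO2 after compound addition.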"}, "[2]": {"test_system": "Fibroblast", "assay": "Incucyte cell viability with human fibroblast", "conditions": "10 µM, compound concentration 10 uM"}, "[3]": {"test_system": "HEK-293T", "assay": "Incucyte cell viability with HEK293T", "conditions": "human, 10 µM, compound concentration 10 uM"}, "[4]": {"test_system": "U2OS", "assay": "Incucyte cell viability with U2OS", "conditions": "human, 10 µM, compound concentration 10 uM"}, "[5]": {"test_system": "U2OS", "assay": "Multiplex assay against U2OS", "conditions": "human, 10 µM, compound concentration 10 uM", "in_short": "as §1"}, "[6]": {"conditions": "0 h, replicate number 1, timepoint 0 hours"}, "[7]": {"conditions": "6 h, replicate number 1, timepoint 6 hours"}, "[8]": {"conditions": "12 h, replicate number 1, timepoint 12 hours"}, "[9]": {"conditions": "18 h, replicate number 1, timepoint 18 hours"}, "[10]": {"conditions": "24 h, replicate number 1, timepoint 24 hours"}},
  "note": "Where “and” joins values, the source holds several entries; their conditions need not be identical. Identical values can stand only once. For Growth Rate in this document: filed as whole numbers so only -1 and 0 and 1 occur.",
  "data": [
    {"compound": "COc1ccccc1-c1cc(Nc2cccc(CS(N)(=O)=O)c2)ncn1", "values": [
      {"measurement": "Population Membrane Permeable-Phenotype (%)", "setting": "[1]; replicate 1", "result": 8, "unit": "%"},
      {"measurement": "Population Mitochondria Different-Phenotype (%)", "setting": "[1]; replicate 1", "result": "3% and 5%"},
      {"measurement": "Population Mitotic Cells (%)", "setting": "[1]; replicate 1", "result": "75% and 66%"},
      {"measurement": "Population Normal (%)", "setting": "[1]; replicate 1", "result": "95% and 86%"},
      {"measurement": "Population Pyknosed Nuclei (%)", "setting": "[1]; replicate 1", "result": "8% and 17%"},
      {"measurement": "Population Tubulin-Different-Phenotype (%)", "setting": "[1]; replicate 1", "result": 6, "unit": "%"},
      {"measurement": "Total Cell Count", "setting": "[1]; replicate 1", "result": "801 and 590"},
      {"measurement": "Population Apoptotic (%)", "setting": "[1]; replicate 2", "result": "11% and 13%"},
      {"measurement": "Population Healthy Nuclei (%)", "setting": "[1]; replicate 2", "result": "66% and 86%"},
      {"measurement": "Population Hoechst High Intensity Objects (%)", "setting": "[1]; replicate 2", "result": 3, "unit": "%"},
      {"measurement": "Population Membrane Permeable-Phenotype (%)", "setting": "[1]; replicate 2", "result": "6% and 3%"},
      {"measurement": "Population Mitotic Cells (%)", "setting": "[1]; replicate 2", "result": "88% and 86%"},
      {"measurement": "Population Normal (%)", "setting": "[1]; replicate 2", "result": 96, "unit": "%"},
      {"measurement": "Population Pyknosed Nuclei (%)", "setting": "[1]; replicate 2", "result": "2% and 4%"},
      {"measurement": "Population Tubulin-Different-Phenotype (%)", "setting": "[1]; replicate 2", "result": "9% and 23%"},
      {"measurement": "Total Cell Count", "setting": "[1]; replicate 2", "result": "3407 and 1342"},
      {"measurement": "Growth Rate", "setting": "[2]; [6]", "result": 0},
      {"measurement": "Growth Rate", "setting": "[2]; [7]", "result": 0},
      {"measurement": "Growth Rate", "setting": "[2]; 6 h, replicate number 2, timepoint 6 hours", "result": 1},
      {"measurement": "Growth Rate", "setting": "[2]; [8]", "result": 0},
      {"measurement": "Growth Rate", "setting": "[2]; [9]", "result": 0},
      {"measurement": "Growth Rate", "setting": "[2]; [10]", "result": 0},
      {"measurement": "Growth Rate", "setting": "[3]; [6]", "result": 0},
      {"measurement": "Growth Rate", "setting": "[3]; [7]", "result": 0},
      {"measurement": "Growth Rate", "setting": "[3]; [8]", "result": 0},
      {"measurement": "Growth Rate", "setting": "[3]; [9]", "result": 0},
      {"measurement": "Growth Rate", "setting": "[3]; [10]", "result": 0},
      {"measurement": "Growth Rate", "setting": "[4]; [6]", "result": 0},
      {"measurement": "Growth Rate", "setting": "[4]; [7]", "result": 0},
      {"measurement": "Growth Rate", "setting": "[4]; [8]", "result": 0},
      {"measurement": "Growth Rate", "setting": "[4]; [9]", "result": 0},
      {"measurement": "Growth Rate", "setting": "[4]; [10]", "result": 0},
      {"measurement": "Population Apoptotic (%)", "setting": "[5]; 12 h, replicate 1", "result": "53% and 27%"},
      {"measurement": "Population Fragmented Nuclei (%)", "setting": "[5]; 12 h, replicate 1", "result": "10% and 8%"},
      {"measurement": "Population Healthy Nuclei (%)", "setting": "[5]; 12 h, replicate 1", "result": "82% and 84%"},
      {"measurement": "Population Membrane Permeable-Phenotype (%)", "setting": "[5]; 12 h, replicate 1", "result": "13% and 7%"},
      {"measurement": "Population Mitochondria Different-Phenotype (%)", "setting": "[5]; 12 h, replicate 1", "result": "23% and 20%"},
      {"measurement": "Population Mitotic Cells (%)", "setting": "[5]; 12 h, replicate 1", "result": "46% and 72%"},
      {"measurement": "Population Normal (%)", "setting": "[5]; 12 h, replicate 1", "result": "93% and 98%"},
      {"measurement": "Population Pyknosed Nuclei (%)", "setting": "[5]; 12 h, replicate 1", "result": "7% and 6%"},
      {"measurement": "Population Tubulin-Different-Phenotype (%)", "setting": "[5]; 12 h, replicate 1", "result": "19% and 10%"},
      {"measurement": "Total Cell Count", "setting": "[5]; 12 h, replicate 1", "result": "160 and 443"},
      {"measurement": "Population Apoptotic (%)", "setting": "[5]; 12 h, replicate 2", "result": "0% and 25%"},
      {"measurement": "Population Fragmented Nuclei (%)", "setting": "[5]; 12 h, replicate 2", "result": 9, "unit": "%"},
      {"measurement": "Population Healthy Nuclei (%)", "setting": "[5]; 12 h, replicate 2", "result": "75% and 86%"},
      {"measurement": "Population Hoechst High Intensity Objects (%)", "setting": "[5]; 12 h, replicate 2", "result": "16% and 11%"},
      {"measurement": "Population Membrane Permeable-Phenotype (%)", "setting": "[5]; 12 h, replicate 2", "result": "17% and 9%"},
      {"measurement": "Population Mitochondria Different-Phenotype (%)", "setting": "[5]; 12 h, replicate 2", "result": 21, "unit": "%"},
      {"measurement": "Population Mitotic Cells (%)", "setting": "[5]; 12 h, replicate 2", "result": "100% and 75%"},
      {"measurement": "Population Normal (%)", "setting": "[5]; 12 h, replicate 2", "result": "83% and 88%"},
      {"measurement": "Population Tubulin-Different-Phenotype (%)", "setting": "[5]; 12 h, replicate 2", "result": "12% and 34%"},
      {"measurement": "Total Cell Count", "setting": "[5]; 12 h, replicate 2", "result": "138 and 311"},
      {"measurement": "Population Apoptotic (%)", "setting": "[5]; 24 h, replicate 1", "result": "68% and 25%"},
      {"measurement": "Population Healthy Nuclei (%)", "setting": "[5]; 24 h, replicate 1", "result": "79% and 93%"},
      {"measurement": "Population Hoechst High Intensity Objects (%)", "setting": "[5]; 24 h, replicate 1", "result": "3% and 2%"},
      {"measurement": "Population Membrane Permeable-Phenotype (%)", "setting": "[5]; 24 h, replicate 1", "result": "16% and 7%"},
      {"measurement": "Population Mitochondria Different-Phenotype (%)", "setting": "[5]; 24 h, replicate 1", "result": "30% and 18%"},
      {"measurement": "Population Mitotic Cells (%)", "setting": "[5]; 24 h, replicate 1", "result": "31% and 75%"},
      {"measurement": "Population Normal (%)", "setting": "[5]; 24 h, replicate 1", "result": "96% and 97%"},
      {"measurement": "Population Tubulin-Different-Phenotype (%)", "setting": "[5]; 24 h, replicate 1", "result": 22, "unit": "%"},
      {"measurement": "Total Cell Count", "setting": "[5]; 24 h, replicate 1", "result": "230 and 545"},
      {"measurement": "Population Apoptotic (%)", "setting": "[5]; 24 h, replicate 2", "result": "62% and 50%"},
      {"measurement": "Population Healthy Nuclei (%)", "setting": "[5]; 24 h, replicate 2", "result": "63% and 91%"},
      {"measurement": "Population Mitochondria Different-Phenotype (%)", "setting": "[5]; 24 h, replicate 2", "result": "33% and 31%"},
      {"measurement": "Population Mitotic Cells (%)", "setting": "[5]; 24 h, replicate 2", "result": "37% and 50%"},
      {"measurement": "Population Normal (%)", "setting": "[5]; 24 h, replicate 2", "result": "78% and 93%"},
      {"measurement": "Population Tubulin-Different-Phenotype (%)", "setting": "[5]; 24 h, replicate 2", "result": "23% and 33%"},
      {"measurement": "Total Cell Count", "setting": "[5]; 24 h, replicate 2", "result": "157 and 384"}
    ]}
  ]
}
